Reference: publication PMC7986169 (Clinical Pharmacology in Drug Development, 2021)
Values joined by “and” are separate entries in the source; they are usually repeats but may differ in a detail not shown here. Identical values can stand only once. Like-named read-outs stand apart in the source and are kept apart here.

Assays:
[1] = Population pharmacokinetic analysis; type: in vivo, human
In short: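 Oral dosing at 0.5–15 mg twice daily in UC patients, excluding creatinine clearance <40 mL/min. Predose and postdose plasma samples were stored at about –20°C and assayed by a validated method (LOQ 0.100 ng/mL). One-compartment model with first-order absorption, with or without lag. Exponential IIV on CL/F and V/F; IOV on Ka. Separate proportional residual errors for >8 h and ≤8 h postdose. FOCE with interaction; nonparametric bootstrap, 1000 runs.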

[2] = cited from earlier work
[3] = cited from earlier work; remark: listed apart in the source
JAK1 = conditions: in vitro assays; cited from earlier work
[4] = final model, table: estimate (RSE%), text: estimate (95%CI bootstrap)
[5] = fraction of the reference category (male)

CL/F, typical estimate ([1]; base model): 25.0 L/h
IIV (%CV) for CL/F ([1]; base model): 25.2%
IOV (%CV) for Ka ([1]; base model): 192.4%
Ka ([1]; base model): 9.9 h⁻¹
V/F, typical estimate ([1]; base model): 111 L
CL/F, bootstrap median ([1]; bootstrap of final model): 26.3 L/h
IIV for CL/F, bootstrap ([1]; bootstrap of final model): 22.2%
Ka, bootstrap median ([1]; bootstrap of final model): 9.86 h⁻¹
Lag time, bootstrap median ([1]; bootstrap of final model): 0.236 (NA) h
V/F, bootstrap median ([1]; bootstrap of final model): 115.5 (NA) L
IOV for Ka, bootstrap ([1]; bootstrap of final model, IOV instead of IIV (footnote b)): 191.9%
Dose proportionality of exposure ([1]; dose range 0.5-15 mg twice daily): dose‐proportional increase
Lower CL/F, Asian compared with non-Asian patients ([1]; final model prediction): 6.8%
Lower CL/F, baseline creatinine clearance 60 mL/min compared to 108.7 mL/min ([1]; final model prediction): 19%
Lower CL/F, females compared with males ([1]; final model prediction): 13.2%
Lower V/F, female compared with male patients ([1]; final model prediction): 15.5%
Lower V/F, patient aged 80 years compared with 40 years ([1]; final model prediction): 7.7%
Lower V/F, patient weighing 53 kg relative to 72.0 kg ([1]; final model prediction, 10th percentile of weight): approximately 16.4%
Higher V/F, patient weighing 95 kg relative to 72.0 kg ([1]; final model prediction, 90th percentile of weight): ~17.6%
IIV (%CV) for CL/F ([1]; final model, table: IIV (RSE%)): 22% and 22.2% and 22.2 (7.7) %
IOV (%CV) for Ka ([1]; final model, table: IOV (RSE%)): 191.8% and 191.8 (7.0) %
Ka (first-order absorption rate constant), typical estimate [1, 4]: 9.9 (7.1) h^−1
Lag time [1, 4]: 0.236 (0.52) h
Covariate parameter estimate: Female on CL/F [1, 5]: 0.868
Covariate parameter estimate: Female on V/F [1, 5]: 0.845
Covariate parameter estimate: Asian on CL/F ([1]; fraction of the reference category (non-Asian)): 0.932
Vd/F ([1]; human, plasma, oral): 116 L
half-life ([1]; human, plasma, oral, Derived elimination half-life (t½), final model, patients with UC): 3.05 h
half-life ([1]; human, plasma, oral, Derived elimination t½, base model): ~3.05 h
Covariate parameter estimate: Age on V/F ([1]; power function exponent, normalized to 40.0 years): –0.116
Covariate parameter estimate: BCCL on CL/F ([1]; power function exponent, normalized to 108.7 mL/min): 0.354
Structure (SMILES): C[C@@H]1CCN(C(=O)CC#N)C[C@@H]1N(C)c1ncnc2[nH]ccc12 [tofacitinib]
CL/F (apparent oral clearance), typical estimate ([1]; final model, reference individual: non-Asian male, 72.0 kg, 40.0 years, baseline creatinine clearance 108.7 mL/min, table: estimate (RSE%), text: estimate (95%CI bootstrap)): 26.3 L/h and 26.3 (25.5–27.2) L/h and 26.3 (1.2) L/h
Covariate parameter estimate: Body weight on V/F ([1]; power function exponent, normalized to 72.0 kg): 0.585
Share of clearance due to renal elimination [2]: 30%
Mean terminal-phase half-life (t½) ([2]; healthy volunteers): approximately 3.2 h
Time of peak plasma concentration after oral administration ([2]; healthy volunteers): approximately 1 hour (h)
Share of clearance via hepatic metabolism ([2]; primarily via cytochrome P450 3A4): 70%
AUC higher than in healthy individuals ([3]; mild renal impairment): 37%
AUC higher than in healthy individuals ([3]; moderate renal impairment): 43%
AUC higher than in healthy individuals ([3]; severe renal impairment): 123%
Inhibitory potency for JAK1 (JAK1): potent inhibitor
